Entries after “also recorded” stand apart in the source; their conditions may differ.

The target in test [1] is T1, Rsa4 β-propeller (Rsa4Δ136) (S. cerevisiae, UniProt P25382 137-515).
T1 sequence: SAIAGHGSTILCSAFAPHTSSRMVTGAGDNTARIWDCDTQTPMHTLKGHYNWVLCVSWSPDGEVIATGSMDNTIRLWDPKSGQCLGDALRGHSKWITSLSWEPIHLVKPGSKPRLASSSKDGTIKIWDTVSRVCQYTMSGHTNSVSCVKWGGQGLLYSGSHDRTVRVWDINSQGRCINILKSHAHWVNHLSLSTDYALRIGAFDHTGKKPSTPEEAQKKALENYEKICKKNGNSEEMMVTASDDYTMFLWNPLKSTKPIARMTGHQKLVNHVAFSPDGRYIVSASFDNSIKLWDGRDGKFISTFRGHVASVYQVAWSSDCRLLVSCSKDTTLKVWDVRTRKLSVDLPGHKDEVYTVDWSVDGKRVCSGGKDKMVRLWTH
In words: ITC. In general terms: Isothermal titration calorimetry measures the heat released or taken up as one component is titrated into another.

The target in test [2] is T2, HIS6-Rsa4 WD40 domain (S. cerevisiae, UniProt P25382 112-515).
T2 sequence: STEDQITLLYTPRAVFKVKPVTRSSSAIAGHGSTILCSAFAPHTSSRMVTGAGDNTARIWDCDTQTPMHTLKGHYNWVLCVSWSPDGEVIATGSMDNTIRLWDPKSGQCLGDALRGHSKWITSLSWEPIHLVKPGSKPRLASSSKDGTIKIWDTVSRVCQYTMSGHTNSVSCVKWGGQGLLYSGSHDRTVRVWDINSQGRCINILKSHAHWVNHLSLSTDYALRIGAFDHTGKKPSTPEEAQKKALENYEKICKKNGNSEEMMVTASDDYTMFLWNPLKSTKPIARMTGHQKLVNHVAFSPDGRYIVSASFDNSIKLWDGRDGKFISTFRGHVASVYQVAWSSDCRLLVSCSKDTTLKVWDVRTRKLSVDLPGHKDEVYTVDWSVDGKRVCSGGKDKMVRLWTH
Briefly: pull-down.

Test [3] relates to Nsa2. In words: in vitro binding assay of Rsa4 mutants with MBP-Nsa2. On the set-up: species or system Saccharomyces cerevisiae. To be noted: immobilized MBP-Nsa2, HIS-TEV-Rsa4 mutant in E. coli lysate; SDS-PAGE. In a few lines: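 Bait and prey were expressed in E. coli by IPTG induction for 3 h. MBP-Nsa2 was prepurified on SP Sepharose and bound to amylose resin; HIS-TEV-Rsa4 variants were Ni-NTA-purified. Beads were incubated 45 min with a 5× excess of Rsa4 mixed with MBP-depleted E. coli lysate as competitor. Beads were washed in 20 mM Hepes pH 7.5, 200 mM NaCl, 1 mM DTT and eluted in SDS sample buffer (10 min, 65°C). Eluates were run on 4–12% SDS-PAGE with Coomassie staining.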

For test [4], the system named is Rsa4 shuffle strain (rsa4Δ). In words: complementation of rsa4Δ. It counts as cell-based, Saccharomyces cerevisiae. The settings on record: SDC+FOA, 30°C, 2 d.
The test system of test [5] is wild-type yeast growth. In words: dominant-negative phenotype upon GAL overexpression in wild-type yeast. Type of test: cell-based, Saccharomyces cerevisiae. The settings on record: GAL promoter, galactose medium, 30°C, 2 or 3 d.
Test [6] relates to pre-60S particles. In words: association with pre-60S particles. To be noted: for association with pre-60S particles: 10–50% sucrose gradient, anti-ProtA Western blot. It counts as cell-based, Saccharomyces cerevisiae. In a few lines:
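Wild-type yeast expressed plasmid-borne NSA2-FTpA or nsa2 Y90A-FTpA. Cells were treated with cycloheximide for 15 min and lysed with glass beads. Whole-cell lysates were fractionated on 10–50% sucrose gradients (16 h, 27,000 rpm, 0.4 ml fractions), and fractions were probed by Western blot with anti-ProtA to detect tagged Nsa2.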

The subject of test [7] is 60S subunit production / pre-60S composition. In words: pulse-chase labeling with affinity purification of Rpl25. It counts as cell-based, Saccharomyces cerevisiae. In a few lines:
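Strain DS1-2b carried an amber-suppressor tRNA/synthetase plasmid and a GAL plasmid co-expressing 2×HA-TAG-Rpl25-FTpA with wild-type or Y90A Nsa2. After 60 min galactose induction, O-methyl-tyrosine was added as a 7 min pulse, followed by a 20 min chase with tetracycline and glucose. Rpl25 was TAP-purified, run on SDS-PAGE with Coomassie staining, and bands were identified by mass spectrometry.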

In test [8] the test system is Nsa2 shuffle strain (nsa2Δ). In words: complementation of nsa2Δ. Type of test: cell-based, Saccharomyces cerevisiae. To be noted: SDC+FOA, 30°C, 2 or 3 d.
Test [9] concerns 60S subunit formation and nuclear export. Briefly: 60S biogenesis/export upon overexpression. Type of test: cell-based, Saccharomyces cerevisiae. The settings on record: galactose-containing medium, 6 h (nsa2) or 8 h (rsa4). In a few lines: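 Wild-type yeast carried plasmids for the 60S reporter Rpl25-EGFP and mRFP-Nop1, plus 2μ GAL-driven NSA2 alleles. Cells were shifted to galactose medium for 6 h (Nsa2), washed in water and imaged at room temperature (100× oil objective, EGFP/Cy3 filters). For profiles, cells were treated with cycloheximide for 15 min, lysed with glass beads and run on 10–50% sucrose gradients (16 h, 27,000 rpm), recorded at 254 nm.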

With DALPTYLLDRE [Nsa2 peptide (85–95 aa, DALPTYLLDRE)], in [1], the binding result is given as “binds”.
For the molecule GDALPTYLLDREQ (domain or fragment) [MBP-Nsa2 84–96 aa], the binding result in test [2] is “binds”.

B1: Rsa4 Y448E (protein)
chain: MSTLIPPPSKKQKKEAQLPREVAIIPKDLPNVSIKFQALDTGDNVGGALRVPGAISEKQLEELLNQLNGTSDDPVPYTFSCTIQGKKASDPVKTIDITDNLYSSLIKPGYNSTEDQITLLYTPRAVFKVKPVTRSSSAIAGHGSTILCSAFAPHTSSRMVTGAGDNTARIWDCDTQTPMHTLKGHYNWVLCVSWSPDGEVIATGSMDNTIRLWDPKSGQCLGDALRGHSKWITSLSWEPIHLVKPGSKPRLASSSKDGTIKIWDTVSRVCQYTMSGHTNSVSCVKWGGQGLLYSGSHDRTVRVWDINSQGRCINILKSHAHWVNHLSLSTDYALRIGAFDHTGKKPSTPEEAQKKALENYEKICKKNGNSEEMMVTASDDYTMFLWNPLKSTKPIARMTGHQKLVNHVAFSPDGRYIVSASFDNSIKLWDGRDGKFISTFRGHVASVEQVAWSSDCRLLVSCSKDTTLKVWDVRTRKLSVDLPGHKDEVYTVDWSVDGKRVCSGGKDKMVRLWTH
As to B1, the “binding to Nsa2” value in test [3] was “impaired binding to Nsa2 in vitro”. The “growth / viability (complementation)” value in [4] was “blocked cell growth in vivo”. Moreover, in test [5], the “dominant-negative phenotype upon overexpression” value is “less pronounced dominant-negative phenotype”. In test [6], the “association with pre-60S particles” value is “partly impaired in association with pre-60S particles”.

B2: nsa2 Y90A: Nsa2 with tyrosine 90 mutated to alanine (protein)
chain: MPQNDYIERHIKQHGKRLDHEERKRKREARESHKISERAQKLTGWKGKQFAKKRYAEKVSMRKKIKAHEQSKVKGSSKPLDTDGDALPTALLDREQNNTAKAISSSIKQKRLEKADKFSVPLPKVRGISEEEMFKVIKTGKSRSKSWKRMITKHTFVGEGFTRRPVKMERIIRPSALRQKKANVTHPELGVTVFLPILAVKKNPQSPMYTQLGVLTKGTIIEVNVSELGMVTAGGKVVWGKYAQVTNEPDRDGCVNAVLLV
modifications: left off: MBP, N-terminal, kept
Take B2: the “60S production in pulse-chase” value in test [7] (60-min galactose induction, 7 min Ome-Tyr pulse, 20 min chase) was “arrests 60S biogenesis”. Besides, the “enrichment of methyl-transferases Spb1 and Nop2” value in [7] (arrested preribosomal intermediate, HA-Rpl25-Flag-ProtA purification) is on record as “strongly enriched”. Also, the “growth / viability (complementation)” value in test [8] was “nonviable”. Besides, the figures for the “dominant-negative phenotype upon overexpression” value in test [5] and in test [5] (listed as Nsa2 Y90A) were “dominant lethal” and “strong dominant-lethal phenotype”, respectively. For the same molecule, the “effect of overexpression on 60S biogenesis / export” value was “defect in 60S subunit export” in test [9]; “specific block in nuclear export and formation of 60S subunits” in test [9] (listed as Nsa2 Y90A). In [6], the “association with pre-60S particles” value was “still associated with pre-60S particles; also recorded: efficiently assembled into preribosomes”. Also, the “replacement of endogenous Nsa2 in preribosomes” value in test [6] (upon overexpression) was “replacement of endogenous Nsa2 within the preribosomes”.

Source of the values: PMC4242840 (The Journal of Cell Biology, 2014).
